{
  "source": "ChEMBL document CHEMBL1153862",
  "about": "“Design, synthesis and biological evaluation of novel fluorinated docetaxel analogues” (Eur J Med Chem, 2009)",
  "key": {"A549 [1]": {"test_system": "A549", "experiment": "Antitumor activity against human A549 cells xenografted BALB/cA mouse at 16 mg/kg, iv relative to control", "assay_type": "functional", "how_it_was_run": "(§1)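 A549 NSCLC cells were injected s.c. into BALB/cA nude mice (18 ± 3 g, 6 per group). After 2–3 passages, tumors were grafted s.c. at the right oxter. Once tumors were palpable (about 100–300 mm³ in methods; 80–150 mm³ in table footnote), mice were randomized to untreated, docetaxel or treated groups, dosed i.v., and measured by calipers 3 times weekly. T/C% = mean treated/mean control tumor volume × 100, read at day 14.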"}, "A549 [2]": {"test_system": "A549", "experiment": "Antitumor activity against human A549 cells xenografted BALB/cA mouse at 12 mg/kg, iv relative to control", "assay_type": "functional", "how_it_was_run": "as §1"}, "Mus musculus [3]": {"test_system": "Mus musculus", "experiment": "Toxicity in BALB/cA nude mouse assessed as change in body weight at 12 mg/kg, iv", "conditions": "in vivo"}, "SK-OV-3": {"test_system": "SK-OV-3", "experiment": "Cytotoxicity against human SKOV3 cells after 72 hrs by SRB assay", "assay_type": "functional, cell-based", "conditions": "SK-OV-3, 72 h", "how_it_was_run": "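SK-OV-3 ovarian cells were grown in RPMI 1640 with 10% FBS at 37 °C and 5% CO2, seeded at 0.4–1.0 × 10⁴ cells/well and treated after 24 h. Compounds were dissolved in DMSO (≤0.1% final) and tested at at least five concentrations for 72 h. Growth was read by SRB at OD 520 nm; tests were run 3 times in quadruplicate. IC50 came from survival-versus-concentration curves.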"}, "Mus musculus [4]": {"test_system": "Mus musculus", "experiment": "Toxicity in BALB/cA nude mouse assessed as change in body weight at 16 mg/kg, iv", "conditions": "in vivo"}, "Mus musculus [5]": {"test_system": "Mus musculus", "experiment": "Toxicity in BALB/cA nude mouse assessed as survival at 12 mg/kg, iv", "conditions": "in vivo"}, "[6]": {"experiment": "Toxicity in Kunming mouse assessed as survival", "assay_type": "organism-based", "conditions": "in vivo", "how_it_was_run": "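Healthy Kunming mice of both sexes, 18–22 g, split into 7 weight-matched groups of 10. Single i.p. dose at 92.0, 115.0, 143.0, 179.0, 224.0, 280.0 or 350.0 mg/kg. Behaviour, body weight and deaths recorded over 14 days. LD₅₀ with 95% confidence limits derived by the Bliss method.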"}, "Mus musculus [7]": {"test_system": "Mus musculus", "experiment": "Toxicity in BALB/cA nude mouse assessed as survival at 16 mg/kg, iv", "conditions": "in vivo"}, "A549 [8]": {"test_system": "A549", "experiment": "Antitumor activity against human A549 cells xenografted BALB/cA mouse at 18 mg/kg, iv relative to control", "assay_type": "functional", "how_it_was_run": "as §1"}, "Mus musculus [9]": {"test_system": "Mus musculus", "experiment": "Toxicity in BALB/cA nude mouse assessed as survival at 18 mg/kg, iv", "conditions": "in vivo"}, "Mus musculus [10]": {"test_system": "Mus musculus", "experiment": "Toxicity in BALB/cA nude mouse assessed as change in body weight at 18 mg/kg, iv", "conditions": "in vivo"}},
  "data": [
    {"smiles": "CC(=O)O[C@@]12CO[C@@H]1C[C@H](O)[C@@]1(C)C(=O)[C@H](O)C3=C(C)[C@@H](OC(=O)[C@H](O)[C@@H](NC(=O)OC(C)(C)CF)c4ccccc4)C[C@@](O)([C@@H](OC(=O)c4ccccc4)[C@H]21)C3(C)C", "values": [
      {"measurement": "T/C", "setting": "A549 [1]", "value": 37.9, "unit": "%"},
      {"measurement": "T/C", "setting": "A549 [2]", "value": 41.5, "unit": "%"},
      {"measurement": "Activity", "setting": "Mus musculus [3]", "value": -19.1, "unit": "%"},
      {"measurement": "IC50", "setting": "SK-OV-3", "value": 3.8, "unit": "nM"},
      {"measurement": "Activity", "setting": "Mus musculus [4]", "value": -22, "unit": "%"},
      {"measurement": "Activity", "setting": "Mus musculus [5]", "value": "Non-toxic"},
      {"measurement": "LD50", "setting": "[6]", "value": 74.1, "unit": "mg/kg"},
      {"measurement": "Activity", "setting": "Mus musculus [7]", "value": "Non-toxic"}
    ]},
    {"smiles": "CC(=O)O[C@@]12CO[C@@H]1C[C@H](O)[C@@]1(C)C(=O)[C@H](O)C3=C(C)[C@@H](OC(=O)[C@H](O)[C@@H](NC(=O)OC(C)(C)C(F)(F)F)c4ccccc4)C[C@@](O)([C@@H](OC(=O)c4cccc(F)c4)[C@H]21)C3(C)C", "values": [
      {"measurement": "IC50", "setting": "SK-OV-3", "value": 34, "unit": "nM"}
    ]},
    {"smiles": "CC(=O)O[C@@]12CO[C@@H]1C[C@H](O)[C@@]1(C)C(=O)[C@H](O)C3=C(C)[C@@H](OC(=O)[C@H](O)[C@@H](NC(=O)OC(C)(C)CF)c4ccccc4)C[C@@](O)([C@@H](OC(=O)c4cccc(F)c4)[C@H]21)C3(C)C", "values": [
      {"measurement": "T/C", "setting": "A549 [2]", "value": 53.7, "unit": "%"},
      {"measurement": "Activity", "setting": "Mus musculus [3]", "value": -18, "unit": "%"},
      {"measurement": "T/C", "setting": "A549 [8]", "value": 30.2, "unit": "%"},
      {"measurement": "Activity", "setting": "Mus musculus [9]", "value": "Non-toxic"},
      {"measurement": "IC50", "setting": "SK-OV-3", "value": 0.03, "unit": "nM"},
      {"measurement": "Activity", "setting": "Mus musculus [5]", "value": "Non-toxic"},
      {"measurement": "Activity", "setting": "Mus musculus [10]", "value": -31.3, "unit": "%"}
    ]},
    {"smiles": "CC(=O)O[C@@]12CO[C@@H]1C[C@H](O)[C@@]1(C)C(=O)[C@H](O)C3=C(C)[C@@H](OC(=O)[C@H](O)[C@@H](NC(=O)OC(C)(C)C(F)(F)F)c4ccccc4)C[C@@](O)([C@@H](OC(=O)c4ccccc4)[C@H]21)C3(C)C", "values": [
      {"measurement": "T/C", "setting": "A549 [2]", "value": 91.8, "unit": "%"},
      {"measurement": "Activity", "setting": "Mus musculus [3]", "value": 0, "unit": "%"},
      {"measurement": "T/C", "setting": "A549 [8]", "value": 72, "unit": "%"},
      {"measurement": "Activity", "setting": "Mus musculus [9]", "value": "Non-toxic"},
      {"measurement": "IC50", "setting": "SK-OV-3", "value": 0.01, "unit": "nM"},
      {"measurement": "Activity", "setting": "Mus musculus [5]", "value": "Non-toxic"},
      {"measurement": "Activity", "setting": "Mus musculus [10]", "value": -9.7, "unit": "%"}
    ]},
    {"smiles": "CC(=O)O[C@@]12CO[C@@H]1C[C@H](O)[C@@]1(C)C(=O)[C@H](O)C3=C(C)[C@@H](OC(=O)[C@H](O)[C@@H](NC(=O)OC(C)(C)C(F)F)c4ccccc4)C[C@@](O)([C@@H](OC(=O)c4ccccc4)[C@H]21)C3(C)C", "values": [
      {"measurement": "T/C", "setting": "A549 [2]", "value": 91.5, "unit": "%"},
      {"measurement": "Activity", "setting": "Mus musculus [3]", "value": 0, "unit": "%"},
      {"measurement": "T/C", "setting": "A549 [8]", "value": 83.5, "unit": "%"},
      {"measurement": "Activity", "setting": "Mus musculus [9]", "value": "Non-toxic"},
      {"measurement": "IC50", "setting": "SK-OV-3", "value": 0.02, "unit": "nM"},
      {"measurement": "Activity", "setting": "Mus musculus [5]", "value": "Non-toxic"},
      {"measurement": "Activity", "setting": "Mus musculus [10]", "value": -7.7, "unit": "%"}
    ]},
    {"smiles": "CC(=O)O[C@@]12CO[C@@H]1C[C@H](O)[C@@]1(C)C(=O)[C@H](O)C3=C(C)[C@@H](OC(=O)[C@H](O)[C@@H](NC(=O)OC(C)(C)C(F)F)c4ccccc4)C[C@@](O)([C@@H](OC(=O)c4cccc(F)c4)[C@H]21)C3(C)C", "values": [
      {"measurement": "T/C", "setting": "A549 [2]", "value": 51.7, "unit": "%"},
      {"measurement": "Activity", "setting": "Mus musculus [3]", "value": -16.5, "unit": "%"},
      {"measurement": "T/C", "setting": "A549 [8]", "value": 24.4, "unit": "%"},
      {"measurement": "Activity", "setting": "Mus musculus [9]", "value": "Non-toxic"},
      {"measurement": "IC50", "setting": "SK-OV-3", "value": 0.05, "unit": "nM"},
      {"measurement": "Activity", "setting": "Mus musculus [5]", "value": "Non-toxic"},
      {"measurement": "Activity", "setting": "Mus musculus [10]", "value": -26.7, "unit": "%"}
    ]},
    {"smiles": "CC(=O)O[C@@]12CO[C@@H]1C[C@H](O)[C@@]1(C)C(=O)[C@H](O)C3=C(C)[C@@H](OC(=O)[C@H](O)[C@@H](NC(=O)OC(C)(C)C)c4ccccc4)C[C@@](O)([C@@H](OC(=O)c4ccccc4)[C@H]21)C3(C)C.O.O.O", "note": "[DOCETAXEL]", "values": [
      {"measurement": "T/C", "setting": "A549 [2]", "value": 43, "unit": "%"},
      {"measurement": "Activity", "setting": "Mus musculus [3]", "value": -19.6, "unit": "%"},
      {"measurement": "IC50", "setting": "SK-OV-3", "value": 3.4, "unit": "nM"},
      {"measurement": "Activity", "setting": "Mus musculus [5]", "value": "Non-toxic"}
    ]}
  ]
}
